Assay results: ChEMBL document CHEMBL4725474, “Discovery of a Selective, Covalent IRAK1 Inhibitor with Antiproliferative Activity in MYD88 Mutated B-Cell Lymphoma” (ACS Med Chem Lett, 2020)
Calls of active or inactive are those of the source. The rule behind the calls is not given here.

Tests used:
[1] = target: T1, Interleukin-1 receptor-associated kinase 1 (Homo sapiens, UniProt P51617); test: Inhibition of desthio-biotinylated JH-XIII-39-01 probe binding to IRAK1 in human BCWM1 cells assessed as blocking of IRAK1 pulldown at 5 to 10 uM measured after 90 mins by Western blot based pulldown assay; type: cell-based
Target sequence in this assay (P51617 whole entry, looked up, the tested form may be a part): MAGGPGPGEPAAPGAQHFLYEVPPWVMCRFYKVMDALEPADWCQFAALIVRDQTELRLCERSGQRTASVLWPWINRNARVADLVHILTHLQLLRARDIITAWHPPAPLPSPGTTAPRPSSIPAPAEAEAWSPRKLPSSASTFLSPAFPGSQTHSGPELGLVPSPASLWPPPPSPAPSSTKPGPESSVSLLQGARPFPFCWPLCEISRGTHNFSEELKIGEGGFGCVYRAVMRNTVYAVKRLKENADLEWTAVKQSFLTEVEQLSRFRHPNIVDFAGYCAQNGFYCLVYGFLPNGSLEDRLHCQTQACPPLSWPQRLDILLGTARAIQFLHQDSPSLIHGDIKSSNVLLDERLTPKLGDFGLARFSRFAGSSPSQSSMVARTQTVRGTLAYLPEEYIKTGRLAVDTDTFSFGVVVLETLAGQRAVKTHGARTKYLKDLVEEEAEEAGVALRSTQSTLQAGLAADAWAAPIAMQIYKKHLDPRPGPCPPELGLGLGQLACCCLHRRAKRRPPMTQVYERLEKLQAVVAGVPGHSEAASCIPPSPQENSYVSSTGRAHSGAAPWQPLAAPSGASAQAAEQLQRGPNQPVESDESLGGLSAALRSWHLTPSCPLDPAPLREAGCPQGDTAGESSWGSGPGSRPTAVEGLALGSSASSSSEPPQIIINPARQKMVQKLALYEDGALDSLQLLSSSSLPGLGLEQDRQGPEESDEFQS

[2] = target: T2, Mitogen-activated protein kinase kinase kinase 19 (Homo sapiens, UniProt Q56UN5); test: Inhibition of wild-type human partial length YSK4 (T1019 to H1328 residues) expressed in mammalian expression system by Kinomescan method
T2 sequence (Q56UN5 whole entry): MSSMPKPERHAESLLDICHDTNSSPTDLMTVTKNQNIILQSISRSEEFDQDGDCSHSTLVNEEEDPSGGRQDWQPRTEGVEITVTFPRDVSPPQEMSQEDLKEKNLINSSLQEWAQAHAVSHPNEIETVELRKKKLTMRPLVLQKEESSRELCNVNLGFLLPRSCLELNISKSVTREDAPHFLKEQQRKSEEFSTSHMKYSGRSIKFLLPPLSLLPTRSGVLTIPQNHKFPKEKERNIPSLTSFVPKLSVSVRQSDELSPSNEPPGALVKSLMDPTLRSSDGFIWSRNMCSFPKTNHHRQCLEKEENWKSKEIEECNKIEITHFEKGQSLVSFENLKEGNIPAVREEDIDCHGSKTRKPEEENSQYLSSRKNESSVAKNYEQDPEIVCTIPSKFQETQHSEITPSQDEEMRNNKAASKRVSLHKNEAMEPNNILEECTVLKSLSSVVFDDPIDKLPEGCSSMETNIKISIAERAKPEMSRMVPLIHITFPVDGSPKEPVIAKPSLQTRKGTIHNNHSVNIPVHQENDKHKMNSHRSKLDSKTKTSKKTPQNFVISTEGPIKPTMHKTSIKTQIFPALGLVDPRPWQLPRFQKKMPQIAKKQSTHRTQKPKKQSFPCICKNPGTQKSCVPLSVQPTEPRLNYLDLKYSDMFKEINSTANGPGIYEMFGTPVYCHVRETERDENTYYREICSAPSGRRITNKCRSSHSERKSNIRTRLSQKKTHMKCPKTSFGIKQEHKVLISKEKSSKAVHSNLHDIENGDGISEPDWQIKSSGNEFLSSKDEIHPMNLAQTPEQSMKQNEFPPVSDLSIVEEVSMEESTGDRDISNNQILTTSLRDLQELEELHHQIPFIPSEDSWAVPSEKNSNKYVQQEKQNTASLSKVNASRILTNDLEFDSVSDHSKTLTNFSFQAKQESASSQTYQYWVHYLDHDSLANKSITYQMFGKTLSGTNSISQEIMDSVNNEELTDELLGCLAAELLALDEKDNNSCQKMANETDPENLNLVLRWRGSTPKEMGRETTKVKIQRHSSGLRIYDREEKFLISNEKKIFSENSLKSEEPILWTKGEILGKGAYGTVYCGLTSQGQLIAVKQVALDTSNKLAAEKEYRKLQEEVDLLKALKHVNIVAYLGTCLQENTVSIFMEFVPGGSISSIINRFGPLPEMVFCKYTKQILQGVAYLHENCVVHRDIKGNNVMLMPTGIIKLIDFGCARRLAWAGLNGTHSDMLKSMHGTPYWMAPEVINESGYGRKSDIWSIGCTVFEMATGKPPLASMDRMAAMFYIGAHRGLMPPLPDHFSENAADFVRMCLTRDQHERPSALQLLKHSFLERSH

[3] = tested on: OCI-LY19; test: Cytotoxicity against human OCILY19 cells expressing MYD88 mutant assessed as cell killing measured after 72 hrs by CellTiter-Glo luminescent cell viability assay; type: functional, cell-based
Method in brief: (§1)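 Cells were exposed to inhibitors for 72 h, and viability was read by CellTiter-Glo luminescence. EC50 values were derived from dose–response curves.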

[4] = target: T1, Interleukin-1 receptor-associated kinase 1; test: Covalent binding affinity to recombinant IRAK1 (unknown origin) assessed as labeling at Cys302 residue site measured after 2 hrs by LC-MS analysis
Target sequence in this assay (P51617 whole entry, looked up, the tested form may be a part): as the sequence (P51617 whole entry, looked up, the tested form may be a part) above

[5] = Cytotoxicity against human BCWM1 cells expressing MYD88 mutant assessed as cell killing measured after 72 hrs by CellTiter-Glo luminescent cell viability assay; type: functional, cell-based; details: BCWM1, 72 h; method in brief: as §1
[6] = Cytotoxicity against human HBL1 cells expressing MYD88 mutant assessed as cell killing measured after 72 hrs by CellTiter-Glo luminescent cell viability assay; type: functional, cell-based; method in brief: as §1
[7] = tested on: TMD8; test: Cytotoxicity against human TMD8 cells expressing MYD88 mutant assessed as cell killing measured after 72 hrs by CellTiter-Glo luminescent cell viability assay; type: functional, cell-based; method in brief: as §1
[8] = target: T3, Interleukin-1 receptor-associated kinase 4 (Homo sapiens, UniProt Q9NWZ3); test: Inhibition of IRAK4 (unknown origin) using methylcoumarin-labeled peptide as substrate in presence of ATP by FRET assay
T3 sequence (Q9NWZ3 whole entry): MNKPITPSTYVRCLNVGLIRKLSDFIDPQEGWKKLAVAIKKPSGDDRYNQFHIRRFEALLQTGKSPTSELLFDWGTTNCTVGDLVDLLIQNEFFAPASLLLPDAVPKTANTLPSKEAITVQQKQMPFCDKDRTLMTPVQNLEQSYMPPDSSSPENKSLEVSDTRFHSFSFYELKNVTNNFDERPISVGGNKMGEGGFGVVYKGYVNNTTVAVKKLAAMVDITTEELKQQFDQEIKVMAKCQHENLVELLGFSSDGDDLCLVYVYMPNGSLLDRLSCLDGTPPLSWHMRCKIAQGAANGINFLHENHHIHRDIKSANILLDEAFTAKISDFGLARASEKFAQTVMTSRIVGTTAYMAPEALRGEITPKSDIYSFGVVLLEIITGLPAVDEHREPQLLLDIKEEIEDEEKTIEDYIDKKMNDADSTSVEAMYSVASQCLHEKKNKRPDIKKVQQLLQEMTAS

[9] = tested on: OCI-Ly3; test: Cytotoxicity against human OCILY3 cells expressing MYD88 mutant assessed as cell killing measured after 72 hrs by CellTiter-Glo luminescent cell viability assay; type: functional, cell-based; method in brief: as §1
[10] = tested on: RPMI-8226; test: Cytotoxicity against human RPMI-8226 cells expressing MYD88 mutant assessed as cell killing measured after 72 hrs by CellTiter-Glo luminescent cell viability assay; type: functional, cell-based; method in brief: as §1
[11] = Cytotoxicity against human MWCL1 cells expressing MYD88 mutant assessed as cell killing measured after 72 hrs by CellTiter-Glo luminescent cell viability assay; type: functional, cell-based; method in brief: as §1
[12] = tested on: OCI-Ly7; test: Cytotoxicity against human OCILY7 cells expressing MYD88 mutant assessed as cell killing measured after 72 hrs by CellTiter-Glo luminescent cell viability assay; type: functional, cell-based; method in brief: as §1
[13] = tested on: Ramos; test: Cytotoxicity against human Ramos cells expressing MYD88 mutant assessed as cell killing measured after 72 hrs by CellTiter-Glo luminescent cell viability assay; type: functional, cell-based; method in brief: as §1
[14] = target: T1, Interleukin-1 receptor-associated kinase 1; test: Inhibition of recombinant IRAK1 (unknown origin) by Invitrogen adapta assay
Target sequence in this assay (P51617 whole entry, the tested form may be a part): as the sequence (P51617 whole entry, looked up, the tested form may be a part) above

[15] = target: T1, Interleukin-1 receptor-associated kinase 1; test: Inhibition of desthio-biotinylated JH-XIII-39-01 probe binding to IRAK1 in human BCWM1 cells assessed as blocking of IRAK1 pulldown at 5 uM measured after 90 mins by Western blot based pulldown assay; type: cell-based
Target sequence in this assay (P51617 whole entry, looked up, the tested form may be a part): as the sequence (P51617 whole entry, looked up, the tested form may be a part) above

[16] = target: T1, Interleukin-1 receptor-associated kinase 1; test: Inhibition of wild-type human partial length IRAK1 (R194 to S712 residues) expressed in mammalian expression system by Kinomescan method
Target sequence in this assay (P51617 whole entry, the tested form may be a part): as the sequence (P51617 whole entry, looked up, the tested form may be a part) above

[17] = target: T3, Interleukin-1 receptor-associated kinase 4; test: Inhibition of wild-type human partial length IRAK4 (M1 to S460 residues) expressed in mammalian expression system by Kinomescan method
[18] = target: T1, Interleukin-1 receptor-associated kinase 1; test: Covalent binding affinity to recombinant IRAK1 (unknown origin) assessed as labeling at Cys302/Cys307 residue sites at ratio 3:1 measured after 2 hrs by LC-MS analysis
Target sequence in this assay (P51617 whole entry, looked up, the tested form may be a part): as the sequence (P51617 whole entry, looked up, the tested form may be a part) above

[19] = target: T1, Interleukin-1 receptor-associated kinase 1; test: Covalent binding affinity to recombinant IRAK1 (unknown origin) assessed as labeling at Cys307 residue site measured after 2 hrs by LC-MS analysis
Target sequence in this assay (P51617 whole entry, looked up, the tested form may be a part): as the sequence (P51617 whole entry, looked up, the tested form may be a part) above

[20] = Homo sapiens, OCI-LY19, 72 h, read-out: EC50
[21] = Homo sapiens, HBL1, 72 h, read-out: EC50
[22] = Homo sapiens, TMD8, 72 h, read-out: EC50
[23] = Homo sapiens, OCI-Ly3, 72 h, read-out: EC50
[24] = Homo sapiens, RPMI-8226, 72 h, read-out: EC50
[25] = Homo sapiens, MWCL1, 72 h, read-out: EC50
[26] = Homo sapiens, OCI-Ly7, 72 h, read-out: EC50
[27] = Homo sapiens, Ramos, 72 h, read-out: EC50

SMILES: C=CC(=O)Nc1cccc(C(=O)Nc2ccc(NC(=O)c3cccc(-c4ccn[nH]4)n3)cc2)c1
- inhibition [1]: Active
- IC50 [2]: 0.057 µM
- EC50 [3, 20]: 0.59 µM
- Activity [4]: Active
- EC50 [5]: 1.02 µM
- EC50 [6, 21]: 12.1 µM
- EC50 [7, 22]: 2.4 µM
- IC50 [8]: > 10 µM
- EC50 [9, 23]: 9.72 µM
- EC50 [10, 24]: 5.13 µM
- EC50 [11, 25]: 3.88 µM
- EC50 [12, 26]: 2.39 µM
- EC50 [13, 27]: 1.79 µM

SMILES: CN(C)C/C=C/C(=O)Nc1cccc(C(=O)Nc2ccc(NC(=O)c3cccc(-c4ccn[nH]4)n3)cc2)c1
- IC50 [14]: 0.052 µM
- EC50 [3, 20]: 1.8 µM
- EC50 [5]: 5.62 µM
- EC50 [6, 21]: 18.2 µM
- EC50 [7, 22]: 10.6 µM
- EC50 [9, 23]: 14.3 µM
- EC50 [10, 24]: 19.8 µM
- EC50 [11, 25]: 8.13 µM
- inhibition [15]: Active
- EC50 [12, 26]: 7.65 µM
- EC50 [13, 27]: 6.99 µM

SMILES: C=CC(=O)Nc1cccc(C(=O)Nc2cccc(NC(=O)c3cccc(-c4ccn[nH]4)n3)c2)c1
- inhibition [1]: Active
- EC50 [3, 20]: 2.9 µM
- Activity [4]: Active
- EC50 [5]: 12.8 µM
- EC50 ([6]; hbl1): Not Active
- EC50 ([7]; tmd8): Not Active
- EC50 ([9]; oci-ly3): Not Active
- EC50 ([10]; rpmi-8226): Not Active
- EC50 [11, 25]: 29 µM
- EC50 [12, 26]: 16.1 µM
- EC50 ([13]; ramos): Not Active

SMILES: CN(C)C/C=C/C(=O)Nc1cccc(C(=O)Nc2ccc(Nc3nccc(-c4cccnc4)n3)cc2)c1
- IC50 [16]: 0.0142 µM
- IC50 [17]: > 10 µM

SMILES: C=CC(=O)Nc1ccc(C(=O)Nc2cccc(NC(=O)c3cccc(-c4ccn[nH]4)n3)c2)cc1
- EC50 ([3]; oci-ly19): Not Active
- EC50 [5]: 418 µM
- EC50 ([6]; hbl1): Not Active
- Activity [18]: Active
- EC50 ([7]; tmd8): Not Active
- IC50 [8]: > 10 µM
- EC50 ([9]; oci-ly3): Not Active
- EC50 ([10]; rpmi-8226): Not Active
- EC50 ([11]; mwcl1): Not Active
- EC50 ([12]; oci-ly7): Not Active
- EC50 ([13]; ramos): Not Active

SMILES: CC1NC(=O)NC1CCCCCC(=O)NCCOCCOCCOCCNC(=O)CCN(C)C/C=C/C(=O)Nc1cccc(C(=O)Nc2ccc(NC(=O)c3cccc(-c4ccn[nH]4)n3)cc2)c1 (stereo not given)
- IC50 [14]: 0.07 µM

SMILES: COc1cc(N2CCOCC2)ccc1NC(=O)c1cccc(-c2ccn[nH]2)n1
- IC50 [16]: 0.009 µM
- IC50 [17]: 0.017 µM

SMILES: CCC(=O)Nc1cccc(C(=O)Nc2ccc(NC(=O)c3cccc(-c4ccn[nH]4)n3)cc2)c1
- EC50 [3, 20]: 7.79 µM
- EC50 [5]: 19.9 µM
- EC50 ([6]; hbl1): Not Active
- EC50 ([7]; tmd8): Not Active
- EC50 ([9]; oci-ly3): Not Active
- EC50 [10, 24]: 31.1 µM
- EC50 ([11]; mwcl1): Not Active
- EC50 [12, 26]: 20.7 µM
- EC50 ([13]; ramos): Not Active

SMILES: C=CC(=O)Nc1ccc(C(=O)Nc2ccc(NC(=O)c3cccc(-c4ccn[nH]4)n3)cc2)cc1
- EC50 [3, 20]: 0.71 µM
- Activity [19]: Active
- EC50 [5]: 2.54 µM
- EC50 [6, 21]: 14.6 µM
- EC50 [7, 22]: 5.26 µM
- EC50 ([9]; oci-ly3): Not Active
- EC50 ([10]; rpmi-8226): Not Active
- EC50 [11, 25]: 4.91 µM
- EC50 [12, 26]: 5.16 µM
- EC50 ([13]; ramos): Not Active
